ChEMBL document CHEMBL1129329, “Structure-activity studies of 6-substituted decahydroisoquinoline-3-carboxylic acid AMPA receptor antagonists. 2. Effects of distal acid bioisosteric substitution, absolute stereochemical preferences, and in vivo activity” (J Med Chem, 1996)

What was measured:
[1] = target: T1, Glutamate receptor ionotropic, AMPA (Rattus norvegicus, UniProt P19490+P19491+P19492+P19493); assay: Binding affinity against Ionotropic glutamate receptor AMPA using [3H]AMPA 19755 radioligand; format: protein-complex assay
[2] = target: Glutamate receptor ionotropic, kainate; assay: Binding affinity against Ionotropic glutamate receptor kainate using [3H]-Kainic acid 19755 radioligand; format: protein-complex assay
Procedure, shortened: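 Displacement of radioligand binding in rat cortical tissue: [3H]AMPA for AMPA sites, [3H]kainic acid for kainate sites. Assays run in triplicate unless otherwise indicated; some IC50 values come from a single assay.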

Glutamate NMDA receptor [3] = assay: Affinity of [3H]-CGS- 19755 radioligand to rat N-methyl-D-aspartate (NMDA) receptor; format: protein-complex assay
[4] = target: T1, Glutamate receptor ionotropic, AMPA; assay: Antagonism at AMPA receptor by inhibition of depolarizations induced by 40 uM AMPA in rat cortical slice preparation.; format: functional
[5] = target: Glutamate receptor ionotropic, kainate; assay: Antagonism at Ionotropic glutamate receptor kainate by inhibition of depolarizations induced by 10 uM kainic acid in rat cortical slice preparation.; format: functional
Mus musculus [6] = assay: Effective dose to block ATPA-induced muscle rigidity in mice at a dose of 30 mg/kg administered intraperitoneally; details: ip
Glutamate NMDA receptor [7] = assay: Antagonism at NMDA receptor by inhibition of depolarizations induced by 40 uM NMDA in rat cortical slice preparation.; format: functional
Mus musculus [8] = assay: (§1) Effective dose to produce neurological impairments in mice using the horizontal screen assay, administered intraperitoneally; format: functional; details: ip
Procedure, shortened: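 Mice dosed intraperitoneally 30 min before testing were placed on a horizontal screen, which was then turned upside down. Unimpaired mice climb back to the top within 2 min; failure indicates neurological impairment. This was done before MES testing.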

Mus musculus [9] = assay: Effective dose to block maximal electroshock-induced convulsions in mice, administered intraperitoneally; format: functional; details: ip
[10] = target: T1, Glutamate receptor ionotropic, AMPA; assay: Compound was tested for AMPA receptor antagonistic activity by measuring its ability to inhibit depolarizations induced by 10 uM quisqualic acid in rat cortical slice preparation.; format: functional
Mus musculus [11] = assay: as §1; format: functional; details: ip; remark: listed apart in the source
Procedure, shortened: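 Mice dosed ip 30 min beforehand are placed on a horizontal screen, which is then turned upside down. Unimpaired mice climb back to the top within 2 min.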

Glutamate NMDA receptor [12] = assay: Compound was tested for NMDA receptor antagonistic activity by measuring its ability to inhibit depolarizations induced by 40 uM NMDA in rat cortical slice preparation.; format: functional
[13] = target: Glutamate receptor ionotropic, kainate; assay: Compound was tested for Ionotropic glutamate receptor kainate antagonistic activity by measuring its ability to inhibit depolarizations induced by 10 uM kainic acid in rat cortical slice preparation.; format: functional
[14] = target: T1, Glutamate receptor ionotropic, AMPA; assay: Compound was tested for Ionotropic glutamate receptor AMPA antagonistic activity by measuring its ability to inhibit depolarizations induced by 40 uM AMPA in rat cortical slice preparation.; format: functional
[15] = target: Glutamate receptor ionotropic, AMPA (Rattus norvegicus, UniProt P19491+P19492+P19493+P19490); assay: Compound was tested for AMPA receptor antagonistic activity by measuring its ability to inhibit depolarizations induced by 40 uM AMPA in rat cortical slice preparation; agonist; format: functional
Mus musculus [16] = assay: Effective dose to block lethality induced by 200 mg/kg ip dose of NMDA; format: functional; details: route intraperitoneal
Procedure, shortened: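 Mice dosed ip 30 min before a 200 mg/kg ip NMDA challenge; protection from lethality recorded and ED50 (mg/kg, ip) derived.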

Mus musculus [17] = assay: Effective dose to block ATPA-induced muscle rigidity in mice at a dose of 30mg/kg, administered intravenously; format: functional; details: iv
Procedure, shortened: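 Mice given test agent ip 30 min before iv challenge with ATPA (30 mg/kg), a systemic AMPA agonist that produces characteristic muscle rigidity.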

Sequence of Glutamate receptor ionotropic, AMPA (Rattus norvegicus, UniProt P19491+P19492+P19493+P19490) (P19491 whole entry): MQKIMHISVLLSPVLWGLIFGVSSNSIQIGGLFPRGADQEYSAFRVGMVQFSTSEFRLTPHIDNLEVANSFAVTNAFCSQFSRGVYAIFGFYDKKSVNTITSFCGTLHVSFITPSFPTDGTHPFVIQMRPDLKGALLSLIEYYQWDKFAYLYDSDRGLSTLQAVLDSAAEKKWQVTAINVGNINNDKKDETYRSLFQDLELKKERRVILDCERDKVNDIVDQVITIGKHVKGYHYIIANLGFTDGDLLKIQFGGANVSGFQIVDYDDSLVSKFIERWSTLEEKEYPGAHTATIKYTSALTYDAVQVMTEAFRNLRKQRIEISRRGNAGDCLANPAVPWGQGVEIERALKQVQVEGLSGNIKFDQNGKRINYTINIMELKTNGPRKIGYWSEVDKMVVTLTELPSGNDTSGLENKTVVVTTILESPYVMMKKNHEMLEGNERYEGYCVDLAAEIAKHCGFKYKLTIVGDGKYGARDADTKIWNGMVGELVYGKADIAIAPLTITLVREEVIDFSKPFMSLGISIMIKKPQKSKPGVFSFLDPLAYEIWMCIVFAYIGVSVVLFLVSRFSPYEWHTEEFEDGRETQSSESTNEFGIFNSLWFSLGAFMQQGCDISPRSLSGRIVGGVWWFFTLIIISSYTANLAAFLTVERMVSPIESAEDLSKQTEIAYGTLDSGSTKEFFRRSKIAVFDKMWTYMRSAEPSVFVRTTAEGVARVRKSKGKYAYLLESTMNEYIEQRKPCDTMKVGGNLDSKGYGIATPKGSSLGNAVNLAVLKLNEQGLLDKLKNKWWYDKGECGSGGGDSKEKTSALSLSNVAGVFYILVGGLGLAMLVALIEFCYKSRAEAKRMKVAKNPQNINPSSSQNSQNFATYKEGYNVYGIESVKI
Sequence of Glutamate receptor ionotropic, AMPA (Rattus norvegicus, UniProt P19491+P19492+P19493+P19490) (P19492 whole entry): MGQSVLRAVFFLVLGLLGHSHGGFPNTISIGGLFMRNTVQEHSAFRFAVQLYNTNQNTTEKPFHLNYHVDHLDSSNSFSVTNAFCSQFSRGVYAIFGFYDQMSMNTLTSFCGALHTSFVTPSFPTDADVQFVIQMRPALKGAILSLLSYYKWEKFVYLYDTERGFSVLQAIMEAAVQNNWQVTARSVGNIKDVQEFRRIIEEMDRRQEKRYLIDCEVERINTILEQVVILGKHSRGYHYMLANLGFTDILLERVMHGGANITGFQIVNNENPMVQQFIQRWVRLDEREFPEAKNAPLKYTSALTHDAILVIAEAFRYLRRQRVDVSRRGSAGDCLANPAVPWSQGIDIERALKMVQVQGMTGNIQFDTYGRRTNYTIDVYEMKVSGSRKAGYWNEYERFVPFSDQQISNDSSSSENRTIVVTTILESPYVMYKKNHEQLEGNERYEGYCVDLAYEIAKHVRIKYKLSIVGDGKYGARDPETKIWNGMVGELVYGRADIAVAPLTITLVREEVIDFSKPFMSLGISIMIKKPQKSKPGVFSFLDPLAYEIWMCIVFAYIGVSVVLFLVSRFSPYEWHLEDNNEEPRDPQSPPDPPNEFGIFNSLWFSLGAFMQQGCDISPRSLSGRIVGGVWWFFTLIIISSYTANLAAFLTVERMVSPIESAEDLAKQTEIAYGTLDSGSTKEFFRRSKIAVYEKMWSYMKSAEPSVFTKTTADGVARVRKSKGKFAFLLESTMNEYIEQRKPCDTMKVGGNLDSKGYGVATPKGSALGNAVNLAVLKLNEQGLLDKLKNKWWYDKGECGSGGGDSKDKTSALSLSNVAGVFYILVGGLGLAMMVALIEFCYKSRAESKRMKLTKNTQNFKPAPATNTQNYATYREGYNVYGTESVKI
Sequence of Glutamate receptor ionotropic, AMPA (Rattus norvegicus, UniProt P19491+P19492+P19493+P19490) (P19493 whole entry): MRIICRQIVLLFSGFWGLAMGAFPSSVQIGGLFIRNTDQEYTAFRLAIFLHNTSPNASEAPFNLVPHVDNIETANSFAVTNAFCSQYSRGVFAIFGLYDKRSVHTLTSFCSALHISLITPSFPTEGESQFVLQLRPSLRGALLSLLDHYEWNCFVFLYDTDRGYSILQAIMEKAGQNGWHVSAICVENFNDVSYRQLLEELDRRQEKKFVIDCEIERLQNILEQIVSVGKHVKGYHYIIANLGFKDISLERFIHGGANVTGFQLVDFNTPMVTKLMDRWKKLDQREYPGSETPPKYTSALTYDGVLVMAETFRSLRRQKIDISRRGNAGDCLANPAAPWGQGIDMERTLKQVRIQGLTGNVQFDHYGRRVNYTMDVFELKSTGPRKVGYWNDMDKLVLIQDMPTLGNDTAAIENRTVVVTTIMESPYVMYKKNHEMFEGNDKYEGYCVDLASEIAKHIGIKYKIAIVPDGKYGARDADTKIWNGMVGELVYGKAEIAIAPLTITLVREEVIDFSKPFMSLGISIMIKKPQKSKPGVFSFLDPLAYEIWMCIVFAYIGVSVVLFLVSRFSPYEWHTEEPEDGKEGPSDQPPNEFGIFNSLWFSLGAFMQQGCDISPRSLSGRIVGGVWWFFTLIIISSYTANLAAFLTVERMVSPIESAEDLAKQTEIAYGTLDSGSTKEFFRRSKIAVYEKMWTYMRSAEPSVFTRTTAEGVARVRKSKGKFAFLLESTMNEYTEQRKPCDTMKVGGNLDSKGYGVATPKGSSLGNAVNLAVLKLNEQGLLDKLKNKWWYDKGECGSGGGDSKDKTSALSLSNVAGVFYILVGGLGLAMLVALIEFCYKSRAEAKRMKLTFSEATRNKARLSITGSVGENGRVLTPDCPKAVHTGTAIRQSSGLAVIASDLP
Sequence of Glutamate receptor ionotropic, AMPA (Rattus norvegicus, UniProt P19491+P19492+P19493+P19490) (P19490 whole entry): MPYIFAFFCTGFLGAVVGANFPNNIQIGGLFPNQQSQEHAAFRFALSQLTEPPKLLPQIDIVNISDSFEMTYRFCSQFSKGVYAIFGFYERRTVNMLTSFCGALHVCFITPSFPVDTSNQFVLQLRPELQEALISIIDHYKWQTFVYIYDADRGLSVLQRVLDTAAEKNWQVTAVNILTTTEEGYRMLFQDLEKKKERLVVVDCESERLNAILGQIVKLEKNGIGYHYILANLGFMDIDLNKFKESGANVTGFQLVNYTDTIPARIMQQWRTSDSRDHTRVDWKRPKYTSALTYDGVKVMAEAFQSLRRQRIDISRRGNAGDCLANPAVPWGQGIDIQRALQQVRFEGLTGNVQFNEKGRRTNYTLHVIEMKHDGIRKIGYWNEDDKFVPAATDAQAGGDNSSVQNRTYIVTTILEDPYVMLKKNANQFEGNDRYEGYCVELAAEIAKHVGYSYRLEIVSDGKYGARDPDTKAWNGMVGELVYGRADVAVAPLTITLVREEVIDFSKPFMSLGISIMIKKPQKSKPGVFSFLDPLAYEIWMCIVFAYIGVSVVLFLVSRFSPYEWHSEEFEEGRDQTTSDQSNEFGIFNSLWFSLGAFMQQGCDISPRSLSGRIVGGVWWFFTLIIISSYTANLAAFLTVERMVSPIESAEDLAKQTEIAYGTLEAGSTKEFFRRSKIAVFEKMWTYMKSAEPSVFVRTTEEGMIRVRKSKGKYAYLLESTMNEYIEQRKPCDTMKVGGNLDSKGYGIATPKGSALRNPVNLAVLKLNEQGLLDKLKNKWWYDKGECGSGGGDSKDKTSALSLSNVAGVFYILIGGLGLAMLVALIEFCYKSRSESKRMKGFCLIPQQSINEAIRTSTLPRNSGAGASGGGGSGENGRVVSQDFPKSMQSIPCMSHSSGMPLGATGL

Row | SMILES | IC50 [1] [µM] | IC50 [2] [µM] | IC50 (Glutamate NMDA receptor [3]) [µM] | IC50 [4] [µM] | IC50 [5] [µM] | IC50 (Glutamate NMDA receptor [7]) [µM] | further results
1 | O=C(O)[C@H]1C[C@@H]2C[C@H](CS(=O)(=O)c3nc[nH]n3)CC[C@@H]2CN1 | 23.6 | > 100 | 60.9 | – | – | – | –
2 | O=C(O)[C@@H]1C[C@H]2C[C@H](CCc3nnn[nH]3)CC[C@H]2CN1 (stereo in doubt; (+)49) | 31.5 | 87 | – | 21.9 | 28.9 | – | –
3 | O=C(O)CC[C@H]1CC[C@H]2CN[C@H](C(=O)O)C[C@H]2C1 | 27.8 | > 100 | 43.9 | – | > 100 | 57 | ED50 (Mus musculus [6]): > 100 mg/kg; ED50 (Mus musculus [8]): > 100 mg/kg; ED50 (Mus musculus [9]): > 100 mg/kg; IC50 [10]: 42 µM
4 | O=C(O)[C@@H]1C[C@H]2C[C@@H](CSc3nn[nH]n3)CC[C@H]2CN1 | 0.6 | 15.7 | 18.1 | – | – | – | ED50 (Mus musculus [11]): 20.1 mg/kg; IC50 (Glutamate NMDA receptor [12]): 22.9 µM; ED50 (Mus musculus [6]): 8.1 mg/kg; ED50 (Mus musculus [9]): 8.5 mg/kg; IC50 [13]: > 31.6 µM; IC50 [14]: 1.4 µM
5 | O=C(O)[C@@H]1C[C@H]2C[C@H](CSc3nn[nH]n3)CC[C@H]2CN1 (stereo in doubt; (+/-)28) | 4.9 | 37.3 | 47.9 | – | – | – | IC50 (Glutamate NMDA receptor [12]): > 100 µM; IC50 [14]: 6.1 µM
6 | CCOC(=O)[C@@H]1C[C@H]2C[C@@H](CCP(=O)(OCC)OCC)CC[C@H]2CN1C(=O)OC | > 100 | – | > 100 | > 100 | > 100 | > 100 | –
7 | CCOC(=O)[C@@H]1C[C@H]2C[C@@H](CCc3cc(OC)no3)CC[C@H]2CN1C(=O)OC | – | – | > 100 | – | – | > 100 | –
8 | O=C(O)CC[C@@H]1CC[C@H]2CN[C@H](C(=O)O)C[C@H]2C1 | > 100 | > 100 | > 100 | > 100 | > 100 | > 100 | –
9 | O=C(CC[C@H]1CC[C@H]2CN[C@H](C(=O)O)C[C@H]2C1)Nc1nn[nH]n1 | 72.6 | > 100 | > 100 | 19 | 71 | 84 | –
10 | O=C(O)[C@@H]1C[C@H]2C[C@@H](Cn3nnnc3S)CC[C@H]2CN1 (racemic) | 12.9 | 16.7 | > 10 | – | – | – | IC50 [15]: Agonist
11 | O=C(O)[C@H]1C[C@@H]2C[C@@H](CSc3nn[nH]n3)CC[C@@H]2CN1 | 17.8 | 27.9 | > 100 | – | – | – | IC50 (Glutamate NMDA receptor [12]): > 100 µM; IC50 [13]: 29.1 µM; IC50 [14]: 9 µM
12 | O=C(O)[C@@H]1C[C@H]2C[C@@H](CS(=O)(=O)c3nnc[nH]3)CC[C@H]2CN1 (stereo in doubt; (-)36) | 0.6 | > 100 | > 100 | – | – | – | –
13 | O=C(O)[C@@H]1C[C@H]2C[C@@H](CCc3nn[nH]n3)CC[C@H]2CN1 [TEZAMPANEL ANHYDROUS] | 14 | 28.1 | 12.1 | 1.8 | – | – | –
14 | O=C(O)[C@@H]1C[C@H]2C[C@H](CCS(=O)(=O)O)CC[C@H]2CN1 | > 100 | > 100 | > 100 | > 100 | > 100 | > 100 | –
15 | O=C(O)[C@@H]1C[C@H]2C[C@@H](CCS(=O)(=O)O)CC[C@H]2CN1 | 11.6 | > 100 | 61.8 | 31.4 | 100 | > 100 | –
16 | O=C(O)[C@@H]1C[C@H]2C[C@@H](c3nnn[nH]3)CC[C@H]2CN1 | – | – | – | – | – | – | ED50 (Mus musculus [9]): 24.1 mg/kg; ED50 (Mus musculus [16]): 19.4 mg/kg; ED50 (Mus musculus [17]): 44.5 mg/kg
